From ChEMBL document CHEMBL2311404, “Synthesis, antibacterial activity and docking of 14-membered 9-O-(3-arylalkyl) oxime 11,12-cyclic carbonate ketolides” (2013)
Values after ≈ are worked out from the molar mass of the structure shown.

Tests used:
Assay type in all cases: functional
Staphylococcus hominis [1] = assay: Antibacterial activity against methicillin-resistant, inducible MLS-resistant, coagulase-deficient Staphylococcus hominis E 3 by broth microdilution method
How it was run: (§1)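 Clinical isolates confirmed by 16S rDNA sequencing. MIC determined by broth microdilution following CLSI recommendations. Quality-control strains were S. aureus ATCC 29213 and S. pneumoniae ATCC 49619. Azithromycin and clarithromycin were run in parallel as reference agents.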

[2] = test system: Staphylococcus epidermidis; assay: Antibacterial activity against methicillin-resistant, constitutive MLS-resistant Staphylococcus epidermidis E 2 by broth microdilution method; how it was run: as §1
[3] = test system: Staphylococcus epidermidis; assay: Antibacterial activity against methicillin-susceptible, inducible MLS-resistant Staphylococcus epidermidis E 1 by broth microdilution method; how it was run: as §1
[4] = test system: Staphylococcus haemolyticus; assay: Antibacterial activity against methicillin-resistant, constitutive MLS-resistant, coagulase-deficient Staphylococcus haemolyticus PU 19 expressing ermA gene by broth microdilution method; how it was run: as §1
Staphylococcus aureus [5] = assay: Antibacterial activity against methicillin-sensitive, inducible MLS-resistant Staphylococcus aureus PU 64 expressing ermA gene by broth microdilution method; how it was run: as §1
Staphylococcus aureus [6] = assay: Antibacterial activity against methicillin-resistant, constitutive MLS-resistant Staphylococcus aureus PU 20 expressing ermC gene by broth microdilution method; how it was run: as §1
Staphylococcus aureus [7] = assay: Antibacterial activity against methicillin-resistant, inducible MLS-resistant Staphylococcus aureus PU 32 expressing ermA gene by broth microdilution method; how it was run: as §1
Staphylococcus aureus [8] = assay: Antibacterial activity against erythromycin-susceptible Staphylococcus aureus ATCC 29213 by broth microdilution method
How it was run: (§2)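 MIC by broth microdilution following CLSI recommendations. Clinical isolates were identified by 16S rDNA sequencing and labeled by genotype and phenotype. S. aureus ATCC 29213 and S. pneumoniae ATCC 49619 served as control strains, with azithromycin and clarithromycin as reference agents.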

Streptococcus pyogenes [9] = assay: Antibacterial activity against erythromycin-susceptible Streptococcus pyogenes A3 by broth microdilution method; how it was run: as §2
Streptococcus pyogenes [10] = assay: Antibacterial activity against constitutive MLS-resistant Streptococcus pyogenes A2 by broth microdilution method; how it was run: as §1
[11] = test system: Streptococcus dysgalactiae; assay: Antibacterial activity against erythromycin-resistant Streptococcus dysgalactiae A1 expressing efflux pump by broth microdilution method; how it was run: as §1
Streptococcus pneumoniae [12] = assay: Antibacterial activity against penicillin-susceptible, constitutive MLS-resistant Streptococcus pneumoniae PU 27 expressing erm gene by broth microdilution method; how it was run: as §1
Streptococcus pneumoniae [13] = assay: Antibacterial activity against penicillin-susceptible Streptococcus pneumoniae PU 09 expressing mef gene by broth microdilution method; how it was run: as §2
Streptococcus pneumoniae [14] = assay: Antibacterial activity against penicillin-resistant, constitutive MLS-resistant Streptococcus pneumoniae PU 11 expressing erm and mef genes by broth microdilution method; how it was run: as §1
Streptococcus pneumoniae [15] = assay: Antibacterial activity against erythromycin-sensitive Streptococcus pneumoniae ATCC 49619 by broth microdilution method; how it was run: as §2
[16] = test system: Staphylococcus epidermidis; assay: Ratio of azithromycin MIC to compound MIC for methicillin-resistant, constitutive MLS-resistant Staphylococcus epidermidis E 2
[17] = test system: Staphylococcus epidermidis; assay: Ratio of clarithromycin MIC to compound MIC for methicillin-resistant, constitutive MLS-resistant Staphylococcus epidermidis E 2
[18] = test system: Staphylococcus haemolyticus; assay: Ratio of azithromycin MIC to compound MIC for methicillin-resistant, constitutive MLS-resistant, coagulase-deficient Staphylococcus haemolyticus PU 19 expressing ermA gene
[19] = test system: Staphylococcus haemolyticus; assay: Ratio of clarithromycin MIC to compound MIC for methicillin-resistant, constitutive MLS-resistant, coagulase-deficient Staphylococcus haemolyticus PU 19 expressing ermA gene
Streptococcus pyogenes [20] = assay: Ratio of clarithromycin MIC to compound MIC for constitutive MLS-resistant Streptococcus pyogenes A2
Streptococcus pyogenes [21] = assay: Ratio of azithromycin MIC to compound MIC for constitutive MLS-resistant Streptococcus pyogenes A2
Streptococcus pneumoniae [22] = assay: Ratio of azithromycin MIC to compound MIC for penicillin-resistant, constitutive MLS-resistant Streptococcus pneumoniae PU 11 expressing erm and mef genes
Streptococcus pneumoniae [23] = assay: Ratio of clarithromycin MIC to compound MIC for penicillin-resistant, constitutive MLS-resistant Streptococcus pneumoniae PU 11 expressing erm and mef genes
[24] = test system: Streptococcus dysgalactiae; assay: Ratio of clarithromycin MIC to compound MIC for erythromycin-resistant Streptococcus dysgalactiae A1 expressing efflux pump
Streptococcus pneumoniae [25] = assay: Ratio of clarithromycin MIC to compound MIC for penicillin-susceptible Streptococcus pneumoniae PU 09 expressing mef gene
[26] = test system: Staphylococcus epidermidis; assay: Ratio of azithromycin MIC to compound MIC for methicillin-susceptible, inducible MLS-resistant Staphylococcus epidermidis E 1
[27] = test system: Staphylococcus epidermidis; assay: Ratio of clarithromycin MIC to compound MIC for methicillin-susceptible, inducible MLS-resistant Staphylococcus epidermidis E 1
Staphylococcus hominis [28] = assay: Ratio of azithromycin MIC to compound MIC for methicillin-resistant, inducible MLS-resistant, coagulase-deficient Staphylococcus hominis E 3
Staphylococcus hominis [29] = assay: Ratio of clarithromycin MIC to compound MIC for methicillin-resistant, inducible MLS-resistant, coagulase-deficient Staphylococcus hominis E 3

Compound	MIC (Staphylococcus hominis [1])	MIC [2]	MIC [3]	MIC [4]	MIC (Staphylococcus aureus [5])	MIC (Staphylococcus aureus [6])	MIC (Staphylococcus aureus [7])	MIC (Staphylococcus aureus [8])	MIC (Streptococcus pyogenes [9])	MIC (Streptococcus pyogenes [10])	MIC [11]	MIC (Streptococcus pneumoniae [12])	MIC (Streptococcus pneumoniae [13])	MIC (Streptococcus pneumoniae [14])	MIC (Streptococcus pneumoniae [15])	also measured
CC[C@H]1OC(=O)[C@H](C)C(=O)[C@H](C)[C@@H](O[C@@H]2O[C@H](C)C[C@H](N(C)C)[C@H]2O)[C@](C)(OC)C[C@@H](C)/C(=N\OCC#Cc2cncnc2)[C@H](C)[C@H]2OC(=O)O[C@@]21C	0.064 µg/mL (≈ 0.0859 µM)	> 256 µg/mL	0.064 µg/mL (≈ 0.0859 µM)	256 µg/mL (≈ 344 µM)	0.064 µg/mL (≈ 0.0859 µM)	256 µg/mL (≈ 344 µM)	0.125 µg/mL (≈ 0.168 µM)	0.125 µg/mL (≈ 0.168 µM)	0.016 µg/mL (≈ 0.0215 µM)	128 µg/mL (≈ 172 µM)	0.125 µg/mL (≈ 0.168 µM)	0.25 µg/mL (≈ 0.336 µM)	0.25 µg/mL (≈ 0.336 µM)	128 µg/mL (≈ 172 µM)	0.032 µg/mL (≈ 0.043 µM)	
CC[C@H]1OC(=O)[C@H](C)C(=O)[C@H](C)[C@@H](O[C@@H]2O[C@H](C)C[C@H](N(C)C)[C@H]2O)[C@](C)(OC)C[C@@H](C)/C(=N\OCC#Cc2cncc3ccccc23)[C@H](C)[C@H]2OC(=O)O[C@@]21C	0.064 µg/mL (≈ 0.0806 µM)	32 µg/mL (≈ 40.3 µM)	0.016 µg/mL (≈ 0.0202 µM)	32 µg/mL (≈ 40.3 µM)			0.032 µg/mL (≈ 0.0403 µM)	0.016 µg/mL (≈ 0.0202 µM)	≤ 0.008 µg/mL	16 µg/mL (≈ 20.2 µM)	0.016 µg/mL (≈ 0.0202 µM)	0.064 µg/mL (≈ 0.0806 µM)	0.032 µg/mL (≈ 0.0403 µM)	16 µg/mL (≈ 20.2 µM)	≤ 0.008 µg/mL	Ratio [16]: >8; Ratio [17]: >8; Ratio [18]: >8; Ratio [19]: >8; Ratio (Streptococcus pyogenes [20]): >8; Ratio (Streptococcus pyogenes [21]): >8; Ratio (Streptococcus pneumoniae [22]): >8; Ratio (Streptococcus pneumoniae [23]): >8; Ratio [24]: 500; Ratio (Streptococcus pneumoniae [25]): 125; Ratio [26]: >16000; Ratio [27]: >16000; Ratio (Staphylococcus hominis [28]): >4000; Ratio (Staphylococcus hominis [29]): >4000
CC[C@H]1OC(=O)[C@H](C)C(=O)[C@H](C)[C@@H](O[C@@H]2O[C@H](C)C[C@H](N(C)C)[C@H]2O)[C@](C)(OC)C[C@@H](C)/C(=N\OCC#Cc2cnc3ccccc3c2)[C@H](C)[C@H]2OC(=O)O[C@@]21C	0.25 µg/mL (≈ 0.315 µM)	> 256 µg/mL	0.25 µg/mL (≈ 0.315 µM)	128 µg/mL (≈ 161 µM)	0.25 µg/mL (≈ 0.315 µM)	128 µg/mL (≈ 161 µM)	0.5 µg/mL (≈ 0.63 µM)	0.25 µg/mL (≈ 0.315 µM)	≤ 0.008 µg/mL	64 µg/mL (≈ 80.6 µM)	0.5 µg/mL (≈ 0.63 µM)	0.5 µg/mL (≈ 0.63 µM)	0.5 µg/mL (≈ 0.63 µM)	64 µg/mL (≈ 80.6 µM)	≤ 0.008 µg/mL	
CC[C@H]1OC(=O)[C@H](C)C(=O)[C@H](C)[C@@H](O[C@@H]2O[C@H](C)C[C@H](N(C)C)[C@H]2O)[C@](C)(OC)C[C@@H](C)/C(=N\OCC#Cc2ccc3ncccc3c2)[C@H](C)[C@H]2OC(=O)O[C@@]21C	0.125 µg/mL (≈ 0.157 µM)	> 256 µg/mL	0.032 µg/mL (≈ 0.0403 µM)	64 µg/mL (≈ 80.6 µM)	0.125 µg/mL (≈ 0.157 µM)	64 µg/mL (≈ 80.6 µM)	0.125 µg/mL (≈ 0.157 µM)	0.125 µg/mL (≈ 0.157 µM)	≤ 0.008 µg/mL	64 µg/mL (≈ 80.6 µM)	0.25 µg/mL (≈ 0.315 µM)	0.25 µg/mL (≈ 0.315 µM)	0.25 µg/mL (≈ 0.315 µM)	64 µg/mL (≈ 80.6 µM)	0.016 µg/mL (≈ 0.0202 µM)	
CC[C@H]1OC(=O)[C@H](C)[C@@H](O[C@H]2C[C@@](C)(OC)[C@@H](O)[C@H](C)O2)[C@H](C)[C@@H](O[C@@H]2O[C@H](C)C[C@H](N(C)C)[C@H]2O)[C@](C)(O)C[C@@H](C)CN(C)[C@H](C)[C@@H](O)[C@]1(C)O [AZITHROMYCIN]	> 256 µg/mL	> 256 µg/mL	> 256 µg/mL	> 256 µg/mL	8 µg/mL (≈ 10.7 µM)	> 256 µg/mL	8 µg/mL (≈ 10.7 µM)	1 µg/mL (≈ 1.34 µM)	0.125 µg/mL (≈ 0.167 µM)	> 256 µg/mL	32 µg/mL (≈ 42.7 µM)	64 µg/mL (≈ 85.4 µM)	8 µg/mL (≈ 10.7 µM)	> 256 µg/mL	0.25 µg/mL (≈ 0.334 µM)	
CC[C@H]1OC(=O)[C@H](C)[C@@H](O[C@H]2C[C@@](C)(OC)[C@@H](O)[C@H](C)O2)[C@H](C)[C@@H](O[C@@H]2O[C@H](C)C[C@H](N(C)C)[C@H]2O)[C@](C)(OC)C[C@@H](C)C(=O)[C@H](C)[C@@H](O)[C@]1(C)O [CLARITHROMYCIN]	> 256 µg/mL	> 256 µg/mL	> 256 µg/mL	> 256 µg/mL	2 µg/mL (≈ 2.67 µM)	> 256 µg/mL	1 µg/mL (≈ 1.34 µM)	0.25 µg/mL (≈ 0.334 µM)	0.032 µg/mL (≈ 0.0428 µM)	> 256 µg/mL	8 µg/mL (≈ 10.7 µM)	1 µg/mL (≈ 1.34 µM)	4 µg/mL (≈ 5.35 µM)	> 256 µg/mL	0.032 µg/mL (≈ 0.0428 µM)	
